According to article PMC11483317 (Heliyon, 2024):
“Also recorded” adds a separate entry of the source.

Assays:
[1] = tested on: brain capillary endothelial cells and astrocytes; settings: cited from earlier work; for % of initial radioactivity in the abluminal medium: same bovine BBB model
[2] = tested on: hBLECs of the human BBB model; assay: Toxicity assessment: hBLEC monolayer tightness by Lucifer yellow permeability; format: cell-based
How it was run: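 Integrity check run alongside transport, on PET inserts in Ringer–HEPES (pH 7.4, 37 °C). Lucifer yellow added luminally with test lipid (1 and 10 µM) or 1% DMSO as toxicity control. Abluminal sampled at 30–180 min, luminal at 180 min. Fluorescence read at ex 490/em 525 nm. Permeability divided by 1.12 cm² insert area gives Pe (cm/min), compared with untreated cells. Mean ± SD, n = 3.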

[3] = Passage / apparent permeability across hBLEC monolayer; format: in vitro ADME, human; settings: human, pH 7.4, apparent coefficient permeability (Papp), 10 μM, 180 min after transport across hBLECs
How it was run: (§1)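 Test lipid at 1 or 10 µM in 500 µL Ringer–HEPES (pH 7.4) on the luminal side of hBLEC/pericyte co-culture inserts. Inserts moved to fresh 1.5 mL buffer wells at 30, 60, 120 and 180 min. Media lipids extracted by Bligh–Dyer and quantified by C18 LC-MS. %/min = quantity crossed ÷ initial luminal quantity ÷ time. Papp calculated per an earlier method. Mean ± SD, n = 3.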

hBLECs [4] = assay: as above; format: in vitro ADME, human
How it was run: as §1

hBLECs [5] = assay: Intracellular accumulation in hBLECs, LC-MS; format: in vitro ADME, human; settings: 180 min after incubation
How it was run: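 Human BBB model: cord-blood CD34+-derived endothelial cells on PET inserts, co-cultured ≥6 days with brain pericytes (37 °C, 5% CO2) to give hBLECs. Test lipid at 1 or 10 µM in 500 µL Ringer–HEPES (pH 7.4), luminal side, for 180 min. Cell lipids extracted by Folch method, quantified by C18 LC-MS, and expressed as % of initial concentration. Triplicates.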

brain = settings: 20-days-old rats, tail vein perfusion 30 s; cited from earlier work
brain DHA = settings: normal adult mice, dietary; cited from earlier work

## CC/C=C\C/C=C\C/C=C\C/C=C\C/C=C\C/C=C\CCC(=O)OC(COC(C)=O)COP(=O)([O-])OCC[N+](C)(C)C (stereo not drawn) [AceDoPC, 1-acetyl,2-docosahexaenoyl-glycerophosphocholine]
[1]
  % of initial radioactivity in the abluminal medium: 7.5%

## CC/C=C\C/C=C\C/C=C\C/C=C\C/C=C\C/C=C\CCC(=O)O [DHA, Docosahexaenoic acid]
[2]; 10 μM
  toxicity towards hBLECs (from LY permeability): absence of toxicity
[3]
  Papp at 180 min, 10 μM: 26 ×10⁻⁶ cm/s
hBLECs [4]; 10 μM, 30 min post-incubation
  percentage of passage per min (lipids recovered in abluminal medium): 0.54%
hBLECs [4]; 10 μM, 120 min post-incubation
  percentage of passage per min (lipids recovered in abluminal medium): 0.40%
hBLECs [4]; 10 μM, 180 min after transport across hBLECs
  apparent coefficient permeability (Papp): 26.04 ×10⁻⁶ cm/s
hBLECs [4]; constant over the 180 min transport
  percentage of passage per minute (constant): around 0.5 % per minute
hBLECs [5]; 1 μM
  intracellular accumulation in hBLECs: lower than the limit of detection; also recorded: under the limit of quantification
hBLECs [5]; 10 μM
  intracellular accumulation in hBLECs: 3.11 ± 1.24%
brain
  recovered in the brain, % of injected radioactivity: 0.3–0.4%
[1]; 5 μM, incubation 240 min
  % of initial radioactivity in abluminal medium: 5%
[1]
  % of initial radioactivity in the abluminal medium: 4.5%
Brain DHA
  increase of levels of brain DHA: did not significantly increase

## CC/C=C\C/C=C\C/C=C\C/C=C\C/C=C\C/C=C\CCC(=O)O[C@H](COC(=O)CCCCCCCCCCCCCCC)COP(=O)([O-])OCC[N+](C)(C)C [PC-DHA, 1-palmitoyl,2-docosahexaenoyl-sn-glycero-3-phosphatidylcholine]
[1]
  % of initial radioactivity in the abluminal medium: 4%

## Lucifer Yellow
[2]; control cells, absence of test lipids, 180 min
  BBB permeability to Lucifer yellow (control permeability): 0.55 ± 0.06 x 10^−3 cm min^−1
